High-throughput results: PubChem BioAssay, several laboratories
T cell modulator – T cell immune modulators affecting CD8 T cell-vesicle binding. 2C CD8+ T cell-vesicle binding, flow cytometry; stronger effect = lower value. response (vesicle binding), % at 7 µM. 330,000 compounds, 0.068% hits. AID 2052;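 active means response, share of CD8 T cells binding vesicles, and their 90th percentile fluorescence all below set limits, cut at about 80% in these data, passing the limit was not always enough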;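 further: values below 100% mean blocked vesicle binding to the CD8+ T cells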
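material = purified 2C TCR transgenic mouse naive CD8+ T cells | controls = Unloaded micro-vesicles (low), QL9 vesicles with 0.7% DMSO (high) | detection = cytometric PE anti-B7-1 and Alexa647 anti-CD8 signals after 1% paraformaldehyde fixation | incubation = binding step 1.5 h, 37 °C, antibody labelling 20 min, ice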
GASC-1 inh – human JMJD2C demethylase inhibition. GST-JMJD2C(1-420) H3K9me3 demethylation, DELFIA europium. AID 2099. inhibition, % at 2.35 µM. Q9H3R0. 330,000 compounds, 0.069% hits;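 active means more than half of a compound's replicate wells show inhibition beyond 50%, single wells judged on their own value; inconclusive means some, but no more than half, of replicates pass 50% inhibition; inactive means no replicate passes 50% inhibition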;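 further: signal counts dimethyl H3K9 product captured on neutravidin plate; 0% = median of DMSO wells and 100% = 0.3 times that DMSO median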
PP5 inh – inhibitors of human protein phosphatase 5 (PP5) | purified PP5c, OMFP substrate fluorescence | inhibition, % at 6.7 µM | 320,000 compounds, 0.18% hits | AID 1987;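 active means inhibition above the campaign's mean inhibition across all tested compounds plus 3 SD, cut at about 9.5% in these data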;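 further: 0% = DMSO only and 100% = 100 µM cantharidin control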
PP1 counter – blocks human PP1-alpha phosphatase, a PP5 counter-screen. purified PP1alpha, OMFP fluorescence. AID 2235. P62136. 320,000 compounds, 0.9% hits. inhibition, % at 6.7 µM;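 active means inhibition above the mean inhibition of all tested compounds plus 3 SD, computed separately for each screening campaign, cut at about 15% in these data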
Target sequence (P62136 whole entry, looked up): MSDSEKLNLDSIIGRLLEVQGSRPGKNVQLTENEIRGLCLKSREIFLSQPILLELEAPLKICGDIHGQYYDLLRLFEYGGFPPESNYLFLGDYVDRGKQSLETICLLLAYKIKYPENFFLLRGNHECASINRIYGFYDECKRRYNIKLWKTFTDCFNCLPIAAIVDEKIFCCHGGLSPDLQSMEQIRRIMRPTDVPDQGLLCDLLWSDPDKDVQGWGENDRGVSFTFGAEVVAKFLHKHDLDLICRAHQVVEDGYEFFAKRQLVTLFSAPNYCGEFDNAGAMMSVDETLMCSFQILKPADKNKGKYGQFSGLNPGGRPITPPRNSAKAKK
HTR2A ag – agonists of mouse serotonin 5-HT2A receptor (HTR2A) | AID 624169 | 360,000 compounds, 0.66% hits | activation, % at 7.6 µM | P35363 | CHO-K1 mHTR2A beta-arrestin complementation, luminescence; percent of 30 µM serotonin response;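 active means activation above a run cutoff, the mean activation of all tested compounds plus 3 SD, cut at about 14% in these data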;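 further: 0% = plate median of compound wells and 100% = 30 µM serotonin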
PP1 inh confirm – confirmation of human PP1 phosphatase inhibitors; purified PP1alpha, OMFP substrate fluorescence; inhibition, % at 6.7 µM; AID 2358; 1,900 compounds, 52% hits; shares compounds with PP1 counter;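 active means mean PP1 inhibition above a set limit taken from the earlier primary screen, cut at about 15% in these data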
PP5 counter – PP5 phosphatase inhibition, counter-screen for PP1 inhibitors; 1,900 compounds, 4% hits; inhibition, % at 6.7 µM; shares compounds with PP1 counter; AID 2360; purified PP5c, OMFP fluorescence;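 active means mean PP5 inhibition over triplicate wells above about 9.5% taken from the earlier PP1 screen, limit read from the data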
* = called active by the depositor; i = inactive; ? = inconclusive; nt = no result shown. A selection: hits, their analogues and other compounds. The true share with any hit is near 1.7%.

SMILES | T cell modulator | GASC-1 inh | PP5 inh | PP1 counter | HTR2A ag | PP1 inh confirm | PP5 counter
CCC(=O)NC(c1ccc(C)cc1)c1ccc2cccnc2c1O (configuration not stated) | 156 | 31 | 0 | 1 | -8 | nt | nt
Cc1ccc(S(=O)(=O)N2CCOCC2)cc1C(=O)Nc1ccc(S(=O)(=O)Nc2nccs2)cc1 | 370 | 0 | 0 | 30* | 4 | 0 | -3
OC(c1ccccc1)c1ncc(-c2cccc(C(F)(F)F)c2)[nH]1 (configuration not stated) | nt | nt | nt | nt | -8 | nt | nt
CCN1CCN(C(c2ccc(C(F)(F)F)cc2)c2ccc3cccnc3c2O)CC1 (configuration not stated) | 154 | -4 | 3 | 18* | -21 | -6 | -1
O=C(COc1ccc(F)cc1)Nc1nc(-c2ccccn2)cs1 | 371 | 2 | 5 | 27* | -9 | 35* | -3
Cc1ccc(C(=O)Oc2ccc(C(=O)COC(=O)C3CC(=O)N(Cc4ccco4)C3)cc2)cc1 (configuration not stated) | 331 | 1 | -5 | 20* | 2 | 15 | -3
O=C(CN1CCN(c2ncccn2)CC1)NCc1ccc2c(c1)OCO2 | 353 | -4 | 2 | -1 | 10 | nt | nt
O=[N+]([O-])c1cc(/C=N/n2c(-c3ccncc3)n[nH]c2=S)ccc1Cl | 298 | 5 | 1 | 25* | 5 | 4 | -2
CC(=O)N1c2ccc(S(=O)(=O)N3CCCCC3)cc2CC1C(=O)Nc1ccc(C)cc1 (configuration not stated) | 434 | ? | 2 | -1 | 0 | nt | nt
COc1ccc(Cn2c(SCc3ccccc3C)nc3cc(OC)c(OC)cc3c2=N)cc1 | 644 | -11 | 3 | 30* | -8 | 3 | -1
COc1ccc(S(=O)(=O)CCC(=O)N2CCN(c3ccc(C(C)=O)cc3)CC2)cc1 | 594 | -2 | -2 | -2 | 11 | nt | nt
Cc1cc(N2C(=O)C(O)=C(C(=O)c3ccco3)C2c2ccccc2F)no1 (configuration not stated) | 334 | 3 | 0 | 5 | 7 | nt | nt
COc1cc([N+](=O)[O-])cc(/C=N/NC(=O)c2cc(-c3ccccc3)nc3ccccc23)c1O | 272 | 8 | -1 | 40* | 0 | 40* | -1
CCN(Cc1ccccc1)S(=O)(=O)c1ccc(C(=O)Nc2nnc(C3CC3)o2)cc1 | i | 6 | 3 | 43* | 3 | 34* | -4
Cc1noc(C)c1C(=O)Nc1ccc(C#N)cc1 | 121 | 5 | -1 | -4 | 0 | nt | nt
CC1(OC(=O)c2cccs2)C(=O)C=C2C=C(c3ccc(C#N)cc3)OC=C2C1=O (configuration not stated) | 755 | 8 | 3 | 21* | nt | 10 | -1
CCCCN(C)C(=O)c1nc2ccccn2c1CN1CCN(c2ccccn2)CC1 | 161 | 8 | 1 | -3 | -1 | nt | nt
CC(C)(C)NC(=O)C(c1ccncc1)n1c(=O)c(-c2cc3ccccc3[nH]2)nc2ccccc21 (configuration not stated) | nt | nt | nt | nt | 2 | nt | nt
CCN(C(=O)c1ccc2c(=O)n3c(nc2c1)CCCCC3)c1cc(OC)ccc1OC | 203 | -1 | 1 | -6 | 0 | nt | nt
COc1ccc(CN(C)C(=O)c2ccc(NS(=O)(=O)c3ccc4[nH]c(=O)[nH]c4c3)cc2)c(OC)c1OC | 414 | 2 | nt | nt | -4 | nt | nt
NNC(=O)Cn1c(SCc2ccccc2)nc2ccccc21 | 511 | 106 | 0 | 18* | -3 | -1 | 0
Cc1sc2ncnc(SCC(=O)Nc3nc(-c4ccc(F)c(F)c4)cs3)c2c1C | 180 | -1 | -1 | 2 | 2 | nt | nt
COc1ccc(CNc2nc(NCc3ccc(OC)cc3)c3[nH]cnc3n2)cc1 | 398 | 7 | 3 | 18* | -4 | 6 | 11*
Cn1c(NCc2ccccc2O)nc2ccccc21 | 276 | 14 | -1 | 7 | -4 | nt | nt
O=S(=O)(c1ccc(Cl)cc1)N1CCN(Cc2ccc(O)c3ncccc23)CC1 | 148 | 26 | 3 | 18* | -2 | 24* | -2
SMILES | T cell modulator | GASC-1 inh | PP5 inh | PP1 counter | HTR2A ag | PP1 inh confirm | PP5 counter
CCCCn1c(N)c(Sc2ccccc2)c(=O)[nH]c1=O | 558 | 11 | -2 | -2 | -7 | nt | nt
NC1=NC[C@@H](Cc2ccc(O)cc2)N1CCc1cc(C(F)(F)F)cc(C(F)(F)F)c1 | 451 | -12 | 1 | 3 | -10 | nt | nt
O=C(O)c1cc(-c2ccc(Cl)c(Cl)c2)n(-c2ccccc2)n1 | 156 | -23 | 1 | 58* | 1 | 52* | -5
CN(c1ccccc1)S(=O)(=O)c1ccc(C(=O)Nc2nnc(C3=COCCO3)o2)cc1 | 473 | -2 | 1 | 26* | 2 | 15* | 2
O=C(O)CSc1cc(C(=O)c2ccccc2O)cn2c(=O)c3c(-c4ccccc4)csc3nc12 | 332 | 0 | 1 | 20* | -2 | 16* | -5
COc1ccc(OC)c2sc(N(CCCN(C)C)C(=O)c3ccc(S(=O)(=O)N4CCc5ccccc5C4)cc3)nc12 | 195 | 9 | 3 | 20* | nt | 22* | 1
O=C(CN1C(=O)S/C(=C\c2ccc(Cl)cc2)C1=O)NNC(=O)c1ccccc1O | 630 | 2 | 0 | 18* | -1 | 12 | -6
COc1ccc2c(c1)CCC/C2=N\NC(=O)c1ccoc1C | 183 | 6 | 3 | 8 | -1 | nt | nt
Cc1ccccc1NC(=O)c1cnc2ccccn2c1=O | 147 | 0 | 0 | -3 | -3 | nt | nt
CC1=C(C(=O)Nc2ccccc2C)C2(CCCC2)C(C(N)=O)C(=O)N1 (configuration not stated) | 395 | 4 | -3 | 26* | 2 | -5 | -6
C=C(C)C(=O)Nc1cccc(C2=NOC3(C2)C[C@@H](C(N)=O)N(C(=O)c2ccc(OC)cc2)C3)c1 (some centres not stated) | 634 | -7 | 0 | 18* | 3 | 7 | -1
COc1ccc2c(c1)CCC/C2=N\Nc1nc(C(=O)NN)cs1 | 151 | 1 | 2 | 22* | -4 | 9 | -4
CCc1nn(CC(=O)N2CCN(CC)CC2)c(=O)c2cc3sccc3n12 | 36 | -3 | 2 | -10 | 0 | nt | nt
O=C(NCCCN1CCCC1)c1ccc2c(c1)N(Cc1ccccc1F)C(=O)c1ccccc1S2(=O)=O | 284 | 0 | 1 | 1 | -11 | nt | nt
CC(C)NC(=O)NC(=O)CSc1nnc(COc2ccccc2F)n1C(C)C1CC2CCC1C2 (configuration not stated) | 243 | -2 | 10* | 21* | 0 | 5 | 3
